The target in test [1] is T1, RAC-alpha serine/threonine-protein kinase (Homo sapiens, UniProt P31749). The experiment in a line: Inhibition of PKB at 20 uM by radioactive kinase assay relative to control. Summed up:
(§1)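 PKB/Akt enzyme HisAPHPKBEEEFlag, partly purified in one step on Ni-NTA agarose. The radioactive kinase reaction contains 50 mM Hepes pH 7.4, 0.1 mM EGTA, 0.1% 2-mercaptoethanol, 10 mM magnesium acetate, 3 uM RPRTSSF peptide substrate, 10 uM [γ32P]ATP and 0.005 units enzyme. Inhibition is given as percent reduction of activity against a no-inhibitor control. IC50 values, with 95% confidence ranges, come from curve fitting.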

In test [2] the target is T1, RAC-alpha serine/threonine-protein kinase. The experiment in a line: Inhibition of PKB at 100 uM by radioactive kinase assay relative to control. Summed up: as §1
The target is the same in test [3]. The experiment in a line: Inhibition of PKB at 5 uM by radioactive kinase assay relative to control. Summed up:
as §1

Each structure is given as a SMILES string. Square brackets hold non-standard residues; d marks the D form. Peptide text beside a SMILES is read from it. Gly(N-4-hydroxybenzyl) = O=C(O)CNCc1ccc(O)cc1; Gly(N-(CH2)3-guanidino) = N=C(N)NCCCNCC(=O)O; hLeu = CC(C)CC[C@H](N)C(=O)O; Nva = CCC[C@H](N)C(=O)O; Dap = NC[C@H](N)C(=O)O

T1 sequence (P31749 whole entry): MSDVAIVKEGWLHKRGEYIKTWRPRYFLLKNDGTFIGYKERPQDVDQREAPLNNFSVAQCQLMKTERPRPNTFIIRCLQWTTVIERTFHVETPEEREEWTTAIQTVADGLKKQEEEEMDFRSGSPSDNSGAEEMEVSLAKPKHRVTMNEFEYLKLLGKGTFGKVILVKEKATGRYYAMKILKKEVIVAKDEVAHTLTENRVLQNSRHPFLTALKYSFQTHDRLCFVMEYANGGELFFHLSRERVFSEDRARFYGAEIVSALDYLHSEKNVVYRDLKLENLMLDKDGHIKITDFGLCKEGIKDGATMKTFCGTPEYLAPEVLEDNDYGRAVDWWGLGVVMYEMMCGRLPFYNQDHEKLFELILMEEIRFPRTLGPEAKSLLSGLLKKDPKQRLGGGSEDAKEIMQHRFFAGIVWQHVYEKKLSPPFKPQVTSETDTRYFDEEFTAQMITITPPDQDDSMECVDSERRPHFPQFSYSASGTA

Regarding `CCC[C@H](NC(=O)[C@H](CCCNC(=N)N)NC(=O)[C@@H]1CCCN1C(=O)[C@H](CCCNC(=N)N)NC(=O)[C@H](CCCCN)NC(C)=O)C(=O)N[C@@H](Cc1ccc(O)cc1)C(=O)N[C@@H](CN)C(=O)N[C@@H](CCC(C)C)C(=O)O` (HELM PEPTIDE1{[ac].K.R.P.R.[Nva].Y.[NC[C@H](N[*:1])C(=O)[*:2]].[CC(C)CC[C@H](N[*:1])C(=O)O]}$$$$V2.0), the inhibition in test [1] worked out at 46%.
`CCC[C@H](NC(=O)[C@H](CCCNC(=N)N)NC(=O)[C@@H]1CCCN1C(=O)[C@@H](N)CCCNC(=N)N)C(=O)N[C@@H](Cc1ccc(O)cc1)C(=O)N[C@@H](CN)C(=O)N[C@@H](CCC(C)C)C(=O)O` (HELM PEPTIDE1{R.P.R.[Nva].Y.[NC[C@H](N[*:1])C(=O)[*:2]].[CC(C)CC[C@H](N[*:1])C(=O)O]}$$$$V2.0): the inhibition in test [2] was 95%; in test [3], 51%.
For `CCC[C@H](NC(=O)[C@H](CCCNC(=N)N)NC(=O)[C@@H]1CCCN1C(=O)[C@H](CCCNC(=N)N)NC(=O)[C@H](N)CCCCN)C(=O)N[C@@H](Cc1ccc(O)cc1)C(=O)N[C@@H](CN)C(=O)N[C@@H](CCC(C)C)C(=O)O`, the inhibition in test [1] was determined as 48%.
In the case of `CCC[C@H](NC(=O)[C@H](CCCNC(=N)N)NC(=O)[C@@H]1CCCN1C(=O)[C@H](CCCNC(=N)N)NC(=O)[C@H](N)CCCCN)C(=O)N[C@@H](Cc1ccc(O)cc1)C(=O)N[C@@H](CN)C(=O)N[C@@H](CCC(C)C)C(N)=O`, in test [1], the inhibition was 3%.
With `CCC[C@H](NC(=O)[C@H](CCCNC(=N)N)NC(=O)[C@@H]1CCCN1C(=O)[C@@H](N)CCCNC(=N)N)C(=O)N[C@@H](Cc1ccc(O)cc1)C(=O)N[C@@H](CN)C(=O)N(C)[C@@H](CCC(C)C)C(N)=O` (HELM PEPTIDE1{R.P.R.[Nva].Y.[NC[C@H](N[*:1])C(=O)[*:2]].[CC(C)CC[C@@H](C(=O)[*:2])N(C)[*:1]].[am]}$$$$V2.0), the results for the inhibition in test [2] and in test [3] were 86% and 5%, respectively.
The corresponding values for `CCC[C@H](NC(=O)[C@H](CCCNC(=N)N)N(C)C(=O)[C@@H]1CCCN1C(=O)[C@@H](N)CCCNC(=N)N)C(=O)N[C@@H](Cc1ccc(O)cc1)C(=O)N[C@@H](CN)C(=O)N[C@@H](CCC(C)C)C(N)=O` (HELM PEPTIDE1{R.P.[meR].[Nva].Y.[NC[C@H](N[*:1])C(=O)[*:2]].[CC(C)CC[C@H](N[*:1])C(=O)[*:2]].[am]}$$$$V2.0) are 92% and 39%.
As to `CCC[C@H](NC(=O)[C@H](CCCNC(=N)N)NC(=O)[C@@H]1CCCN1C(=O)[C@@H](N)CCCNC(=N)N)C(=O)N(C)[C@@H](Cc1ccc(O)cc1)C(=O)N[C@@H](CN)C(=O)N[C@@H](CCC(C)C)C(N)=O` (HELM PEPTIDE1{R.P.R.[Nva].[meY].[NC[C@H](N[*:1])C(=O)[*:2]].[CC(C)CC[C@H](N[*:1])C(=O)[*:2]].[am]}$$$$V2.0), the inhibition in test [2] was 88%; in test [3], 13%.
The corresponding values for `CCC[C@H](NC(=O)[C@H](CCCNC(=N)N)NC(=O)[C@@H]1CCCN1C(=O)[C@H](CCCNC(=N)N)NC(C)=O)C(=O)N[C@@H](Cc1ccc(O)cc1)C(=O)N[C@@H](CN)C(=O)N[C@@H](CCC(C)C)C(N)=O` (HELM PEPTIDE1{[ac].R.P.R.[Nva].Y.[NC[C@H](N[*:1])C(=O)[*:2]].[CC(C)CC[C@H](N[*:1])C(=O)[*:2]].[am]}$$$$V2.0) are 92% and 45%.
Consider `CCC[C@H](NC(=O)[C@H](CCCNC(=N)N)NC(=O)[C@@H]1CCCN1C(=O)CNCCCNC(=N)N)C(=O)N[C@@H](Cc1ccc(O)cc1)C(=O)N[C@@H](CN)C(=O)N[C@@H](CCC(C)C)C(N)=O` (H-[Gly(N-(CH2)3-guanidino)]PR[Nva]Y[Dap][hLeu]-NH2), for which the inhibition in test [2] was 95%; in test [3], 32%.
Consider `CCC[C@H](NC(=O)[C@H](CCCNC(=N)N)NC(=O)[C@@H]1CCCN1C(=O)[C@@H](N)CCCNC(=N)N)C(=O)N(CC(=O)N[C@@H](CN)C(=O)N[C@@H](CCC(C)C)C(N)=O)Cc1ccc(O)cc1` (H-RPR[Nva][Gly(N-4-hydroxybenzyl)][Dap][hLeu]-NH2), for which the inhibition in test [2] came out at 85%; in test [3], 23%.

(Values after ChEMBL document CHEMBL1156226, “Synthesis and structure-activity relationship studies of peptidomimetic PKB/Akt inhibitors: the significance of backbone interactions” (Bioorg Med Chem, 2010).)
